# Assays:
# [1] = target: T1, 3-oxo-5-alpha-steroid 4-dehydrogenase 2 (Homo sapiens, UniProt P31213); experiment: Inhibition of recombinant human Steroid 5-alpha-reductase type 2
# T1 sequence (P31213 whole entry): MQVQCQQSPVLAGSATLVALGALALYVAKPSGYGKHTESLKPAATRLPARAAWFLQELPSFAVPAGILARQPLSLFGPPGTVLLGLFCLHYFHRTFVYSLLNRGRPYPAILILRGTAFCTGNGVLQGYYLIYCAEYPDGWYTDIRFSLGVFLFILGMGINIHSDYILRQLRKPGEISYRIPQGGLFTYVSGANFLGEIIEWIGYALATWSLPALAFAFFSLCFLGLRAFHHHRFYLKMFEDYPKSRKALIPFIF
# Method in brief: (§1)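 Baculovirus-expressed recombinant human type 1 or type 2 5α-reductase; cofactor and inhibitor preincubated with the enzyme before testosterone is added. Fixed-time assay following conversion of testosterone to DHT with and without inhibitor. The IC50 is the nM concentration giving 50% inhibition of DHT formation.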
# [2] = target: T2, 3-oxo-5-alpha-steroid 4-dehydrogenase 1 (Homo sapiens, UniProt P18405); experiment: Inhibition of recombinant human Steroid 5-alpha-reductase type I; method in brief: as §1
# T2 sequence (P18405 whole entry): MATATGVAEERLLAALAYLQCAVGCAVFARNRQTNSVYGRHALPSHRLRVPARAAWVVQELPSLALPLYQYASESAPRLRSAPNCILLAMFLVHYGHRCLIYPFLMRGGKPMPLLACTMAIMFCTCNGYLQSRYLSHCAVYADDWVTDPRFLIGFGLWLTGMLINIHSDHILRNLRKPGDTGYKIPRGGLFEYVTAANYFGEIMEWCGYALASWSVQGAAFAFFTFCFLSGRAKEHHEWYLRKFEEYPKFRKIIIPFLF
# [3] = Kinetic Parameter Ki for Inhibition of Type 1 5-alpha-reductase
# [4] = Kinetic Parameter Ki for Inhibition of Type-2 5-alpha-reductase
# [5] = Kinetic Parameter k3/k1 for Inhibition of Type 1 5-alpha-reductase
# Method in brief: (§2)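 Baculovirus-expressed recombinant human type 1 or type 2 5α-reductase; conversion of testosterone to DHT followed over time with and without inhibitor under standard conditions. Second-order rate constants obtained by fitting progress data to the integrated first-order rate equation for time-dependent inhibition.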
# [6] = Kinetic Parameter k3/k1 for Inhibition of Type-2 5-alpha-reductase; method in brief: as §2
SMILES,IC50 [1] [µM],IC50 [2] [µM],Ki [3] [µM],Ki [4] [µM],k3/ki [5] [M⁻¹ s⁻¹],k3/ki [6] [M⁻¹ s⁻¹],k3/k1 [6] [M⁻¹ s⁻¹]
C[C@]12C=CC(=O)NC1CCC1C2CC[C@]2(C)C(C(=O)Nc3ccccc3N)CCC12 (stereo not given in full),< 0.001,0.13,,,,,
C[C@]12C=CC(=O)NC1CCC1C2CC[C@]2(C)C(C(=O)Nc3cc(C(F)(F)F)ccc3C(F)(F)F)CCC12 (stereo not given in full),< 0.0001,0.0058,0.0024,0.0005,270000,7000000,
Cc1ccc(NC(=O)C2CCC3C4CCC5NC(=O)C=C[C@]5(C)C4CC[C@]23C)cc1 (stereo not given in full),0.0001,0.0172,,,,,
C[C@]12C=CC(=O)NC1CCC1C2CC[C@]2(C)C(C(=O)Nc3cccc(F)c3)CCC12 (stereo not given in full),0.0002,0.023,,,,,
C[C@]12C=CC(=O)NC1CCC1C2CC[C@]2(C)C(C(=O)Nc3cccc(N)c3)CCC12 (stereo not given in full),< 0.001,0.094,,,,,
C[C@]12C=CC(=O)NC1CCC1C2CC[C@]2(C)C(C(=O)Nc3ccccc3)CCC12 (stereo not given in full),0.0002,0.02,0.23,0.0017,3900,1700000,
CCN(C(=O)C1CCC2C3CCC4NC(=O)C=C[C@]4(C)C3CC[C@]12C)c1ccccc1 (stereo not given in full),0.0079,0.614,,,,,
C[C@]12C=CC(=O)NC1CCC1C2CC[C@]2(C)C(C(=O)Nc3ccccc3O)CCC12 (stereo not given in full),< 0.001,0.0129,,,,,
C[C@]12C=CC(=O)NC1CCC1C2CC[C@]2(C)C(C(=O)Nc3cccc(-c4ccccc4)c3)CCC12 (stereo not given in full),< 0.0001,0.014,0.024,0.0014,51000,5000000,
C[C@]12C=CC(=O)NC1CCC1C2CC[C@]2(C)C(C(=O)N3CCCCc4ccccc43)CCC12 (stereo not given in full),0.0102,0.595,,,,,
C[C@]12C=CC(=O)NC1CCC1C2CC[C@]2(C)C(C(=O)Nc3ccc(N)cc3)CCC12 (stereo not given in full),< 0.001,0.12,,,,,
CN(C(=O)C1CCC2C3CCC4NC(=O)C=C[C@]4(C)C3CC[C@]12C)c1ccccc1 (stereo not given in full),0.0246,0.35,,,,,
C[C@]12C=CC(=O)NC1CCC1C2CC[C@]2(C)C(C(=O)Nc3ccc(C(=O)c4ccccc4)cc3)CCC12 (stereo not given in full),0.0016,0.019,,,,,
C[C@]12C=CC(=O)NC1CCC1C2CC[C@]2(C)C(C(=O)Nc3cccc(O)c3)CCC12 (stereo not given in full),< 0.001,0.052,,,,,
C[C@]12C=CC(=O)NC1CCC1C2CC[C@]2(C)C(C(=O)Nc3cccc(Cl)c3)CCC12 (stereo not given in full),0.0001,0.0182,,,,,
Cc1ccccc1NC(=O)C1CCC2C3CCC4NC(=O)C=C[C@]4(C)C3CC[C@]12C (stereo not given in full),< 0.0001,0.0303,,,,,
C[C@]12C=CC(=O)NC1CCC1C2CC[C@]2(C)C(C(=O)Nc3ccccc3-c3ccccc3)CCC12 (stereo not given in full),< 0.0001,0.0383,,,,,
C[C@]12C=CC(=O)NC1CCC1C2CC[C@]2(C)C(C(=O)Nc3ccccc3F)CCC12 (stereo not given in full),< 0.0001,0.0079,,,,,
C[C@]12C=CC(=O)NC1CCC1C2CC[C@]2(C)C(C(=O)Nc3ccc(O)cc3)CCC12 (stereo not given in full),< 0.001,0.074,,,,,

SMILES,IC50 [1] [µM],IC50 [2] [µM],Ki [3] [µM],Ki [4] [µM],k3/ki [5] [M⁻¹ s⁻¹],k3/ki [6] [M⁻¹ s⁻¹],k3/k1 [6] [M⁻¹ s⁻¹]
COc1ccc(NC(=O)C2CCC3C4CCC5NC(=O)C=C[C@]5(C)C4CC[C@]23C)cc1 (stereo not given in full),< 0.001,0.026,,,,,
C[C@]12C=CC(=O)NC1CCC1C2CC[C@]2(C)C(C(=O)Nc3ccc(F)cc3)CCC12 (stereo not given in full),0.0002,0.0225,,,,,
C[C@]12C=CC(=O)NC1CCC1C2CC[C@]2(C)C(C(=O)Nc3ccccc3C(=O)c3ccccc3)CCC12 (stereo not given in full),< 0.001,0.0287,,,,,
C[C@]12C=CC(=O)NC1CCC1C2CC[C@]2(C)C(C(=O)Nc3cccc(C(=O)c4ccccc4)c3)CCC12 (stereo not given in full),< 0.001,0.012,,,,,
Cc1cccc(NC(=O)C2CCC3C4CCC5NC(=O)C=C[C@]5(C)C4CC[C@]23C)c1 (stereo not given in full),0.0003,0.0246,,,,,
C[C@]12C=CC(=O)NC1CCC1C2CC[C@]2(C)C(C(=O)Nc3ccc(-c4ccccc4)cc3)CCC12 (stereo not given in full),0.0022,0.0349,,,,,
C[C@]12C=CC(=O)NC1CCC1C2CC[C@]2(C)C(C(=O)Nc3cccc(Br)c3)CCC12 (stereo not given in full),0.0002,0.0205,,,,,
Cc1cccc(C)c1NC(=O)C1CCC2C3CCC4NC(=O)C=C[C@]4(C)C3CC[C@]12C (stereo not given in full),< 0.001,0.014,,,,,
C[C@]12C=CC(=O)NC1CCC1C2CC[C@]2(C)C(C(=O)Nc3ccc4ccccc4c3)CCC12 (stereo not given in full),0.0002,0.0172,,,,,
C[C@]12C=CC(=O)NC1CCC1C2CC[C@]2(C)C(C(=O)Nc3ccc(Cl)cc3)CCC12 (stereo not given in full),0.0002,0.0068,,,,,
C[C@]12C=CC(=O)NC1CCC1C2CC[C@]2(C)C(C(=O)Nc3ccccc3C(F)(F)F)CCC12 (stereo not given in full),< 0.0001,0.0056,0.012,0.0013,35000,9700000,
C[C@]12C=CC(=O)NC1CCC1C2CC[C@]2(C)C(C(=O)N3CCCc4ccccc43)CCC12 (stereo not given in full),0.0014,0.154,,,,,
COc1cccc(NC(=O)C2CCC3C4CCC5NC(=O)C=C[C@]5(C)C4CC[C@]23C)c1 (stereo not given in full),< 0.001,0.019,,,,,
COc1ccccc1NC(=O)C1CCC2C3CCC4NC(=O)C=C[C@]4(C)C3CC[C@]12C (stereo not given in full),< 0.001,0.011,,,,,
C[C@]12C=CC(=O)NC1CCC1C2CC[C@]2(C)C(C(=O)Nc3cccc(C(F)(F)F)c3)CCC12 (stereo not given in full),0.0001,0.0125,,,,,
C[C@]12C=CC(=O)NC1CCC1C2CC[C@]2(C)C(C(=O)Nc3ccc(C(F)(F)F)cc3)CCC12 (stereo not given in full),0.0004,0.0209,,,,,
C[C@]12C=CC(=O)NC1CCC1C2CC[C@]2(C)C(C(=O)N(c3ccccc3)c3ccccc3)CCC12 (stereo not given in full),0.0252,> 1,,,,,
C[C@]12C=CC(=O)NC1CCC1C2CC[C@]2(C)C(C(=O)Nc3ccccc3Cl)CCC12 (stereo not given in full),< 0.0001,0.0145,,,,,
C[C@]12C=CC(=O)NC1CCC1C2CC[C@]2(C)C(C(=O)Nc3cccc4ccccc34)CCC12 (stereo not given in full),0.0002,0.0081,0.07,0.0005,,,2100000

# From ChEMBL document CHEMBL1128511, “4-Aza-3-oxo-5 alpha-androst-1-ene-17 beta-N-aryl-carboxamides as dual inhibitors of human type 1 and type 2 steroid 5 alpha-reductases. Dramatic effect of N-aryl substituents on type 1 and type 2 5 alpha-reductase inhibitory potency” (J Med Chem, 1995)
